Laboratory results: ChEMBL document CHEMBL1765014, “Non-peptide NK1 receptor ligands based on the 4-phenylpyridine moiety” (Bioorg Med Chem, 2011)
The source made the active and inactive calls. The calls are words filed in the database; no cut-off is given here.

Key:
Substance-P receptor = Substance-P receptor (Homo sapiens, UniProt P25103); assay: Displacement of [125I]BH-SP from human recombinant NK1 receptor expressed in CHO cells after 90 mins; type: cell-based
[1] = Antiangiogenic activity in bovine CVEC cell assessed as inhibition of Sar9-SP-sulfone-induced proliferation at 1 uM after 48 hrs by microscopic analysis; type: functional; details: Bos taurus
How it was run: (§1)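 Subconfluent, synchronized bovine CVEC were stimulated with 10 nM Sar9-SP-sulfone, with or without test compound, for 48 h. Fixed and stained cells were counted microscopically as total cell number per well. Results are expressed as % inhibition of agonist-induced proliferation. Data are means ± SEM of three experiments; Student's t test.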

[2] = Antiangiogenic activity in bovine CVEC cell assessed as inhibition of Sar9-SP-sulfone-induced cell migration at 100 nM after 4 hrs by microscopic analysis; type: functional; details: Bos taurus
How it was run: (§2)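 Bovine post-capillary venular endothelial cells (CVEC), cultured as previously described. Cells migrated toward 10 nM Sar9-SP-sulfone with or without test compound in a Neuroprobe microchemotaxis chamber and were evaluated after 4 h. Results are expressed as % inhibition of Sar9-SP-sulfone-induced activity. Data are means ± SEM of three experiments; Student's t test.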

[3] = Antiangiogenic activity in bovine CVEC cell assessed as inhibition of Sar9-SP-sulfone-induced proliferation after 48 hrs by microscopic analysis; type: functional, cell-based; details: Bos taurus; how it was run: as §1
[4] = Antiangiogenic activity in bovine CVEC cell assessed as inhibition of Sar9-SP-sulfone-induced proliferation at 100 nM after 48 hrs by microscopic analysis; type: functional; details: Bos taurus; how it was run: as §1
[5] = Antiangiogenic activity in bovine CVEC cell assessed as inhibition of Sar9-SP-sulfone-induced cell migration after 4 hrs by microscopic analysis; type: functional, cell-based; details: Bos taurus; how it was run: as §2
[6] = Antiangiogenic activity in bovine CVEC cell assessed as inhibition of Sar9-SP-sulfone-induced cell migration at 1 uM after 4 hrs by microscopic analysis; type: functional; details: Bos taurus; how it was run: as §2
CVEC [7] = assay: Antiangiogenic activity in bovine CVEC cell assessed as cell migration at 100 nM to 1 uM after 4 hrs by microscopic analysis; type: functional, cell-based; details: Bos taurus; how it was run: as §2
CVEC [8] = assay: Antiangiogenic activity in bovine CVEC cell assessed as cell proliferation at 100 nM to 1 uM after 48 hrs by microscopic analysis; type: functional, cell-based; details: Bos taurus; how it was run: as §1

Chain of Substance-P receptor (P25103 whole entry): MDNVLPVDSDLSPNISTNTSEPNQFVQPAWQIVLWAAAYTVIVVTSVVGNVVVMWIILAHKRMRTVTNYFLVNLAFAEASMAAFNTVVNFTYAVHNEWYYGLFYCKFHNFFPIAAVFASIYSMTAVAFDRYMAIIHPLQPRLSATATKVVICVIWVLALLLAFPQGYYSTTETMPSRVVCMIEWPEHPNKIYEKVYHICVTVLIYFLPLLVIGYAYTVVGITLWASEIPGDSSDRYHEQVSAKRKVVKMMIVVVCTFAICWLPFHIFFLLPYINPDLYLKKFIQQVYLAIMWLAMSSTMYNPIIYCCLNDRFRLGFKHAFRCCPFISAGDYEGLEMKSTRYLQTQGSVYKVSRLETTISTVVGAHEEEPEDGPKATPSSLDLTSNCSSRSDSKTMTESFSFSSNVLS

SMILES	IC50 (Substance-P receptor) [nM]	other results
Cc1nc(Cl)cc(-c2ccccc2)c1C(=O)N(C)Cc1cc(C(F)(F)F)cc(C(F)(F)F)c1	91	
Cc1c(C(=O)NCc2cc(C(F)(F)F)cc(C(F)(F)F)c2)c(-c2ccccc2)cc[n+]1[O-]	342	
Cc1nccc(-c2ccccc2)c1C(=O)NCc1cc(C(F)(F)F)cc(C(F)(F)F)c1	653	
COc1ccccc1CNC(=O)c1c(-c2ccccc2)ccnc1C		inhibition at 1 µM [1]: 11%; inhibition at 0.1 µM [2]: 0%; IC50 [3]: > 1000 nM; inhibition at 0.1 µM [4]: 0%; IC50 [5]: > 1000 nM; inhibition at 1 µM [6]: 9%
Cc1nc(Cl)cc(-c2ccccc2)c1C(=O)NCc1cc(C(F)(F)F)cc(C(F)(F)F)c1	270	
CN(Cc1cc(C(F)(F)F)cc(C(F)(F)F)c1)C(=O)c1c(CO)nc2ccccc2c1-c1ccccc1	42	
O=C(NCc1cc(C(F)(F)F)cc(C(F)(F)F)c1)c1c(CO)nc2ccccc2c1-c1ccccc1	227	
CN(Cc1cc(C(F)(F)F)cc(C(F)(F)F)c1)C(=O)c1c(-c2ccccc2)ccnc1CCl	52	
Cc1c(C(=O)N(C)Cc2cc(C(F)(F)F)cc(C(F)(F)F)c2)c(-c2ccccc2)cc2nnnn12	57	
O=C(NCc1cc(C(F)(F)F)cc(C(F)(F)F)c1)c1cnc2ccccc2c1-c1ccccc1	208	
Cc1c(C(=O)NCc2cc(C(F)(F)F)cc(C(F)(F)F)c2)c(-c2ccccc2)cc2nnnn12	279	
CN(Cc1cc(C(F)(F)F)cc(C(F)(F)F)c1)C(=O)c1cnc2ccccc2c1-c1ccccc1	92	
Cc1c(C(=O)N(C)Cc2cc(C(F)(F)F)cc(C(F)(F)F)c2)c(-c2ccccc2)cc[n+]1[O-]	32	

Now from value to compound, other results behind:

IC50 (Substance-P receptor) [nM]	SMILES	other results
53	Cc1c(C(=O)N(C)Cc2cc(C(F)(F)F)cc(C(F)(F)F)c2)c(-c2ccccc2)cc2nncn12	
19	Cc1nc2ccccc2c(-c2ccccc2)c1C(=O)N(C)Cc1cc(C(F)(F)F)cc(C(F)(F)F)c1	
53	Cc1nc(N2CCN(C)CC2)cc(-c2ccccc2)c1C(=O)NCc1cc(C(F)(F)F)cc(C(F)(F)F)c1	inhibition at 1 µM [1]: 76.3%; inhibition at 0.1 µM [2]: 100%; Activity (CVEC [7]): inactive; Activity (CVEC [8]): inactive; inhibition at 0.1 µM [4]: 33.5%; inhibition at 1 µM [6]: 100%
235	O=C(NCc1cc(C(F)(F)F)cc(C(F)(F)F)c1)c1c(-c2ccccc2)ccnc1CCl	
257	Cc1nc2ccccc2c(-c2ccccc2)c1C(=O)NCc1cc(C(F)(F)F)cc(C(F)(F)F)c1	
41	Cc1cc(-c2ccccc2)c(C(=O)N(C)Cc2cc(C(F)(F)F)cc(C(F)(F)F)c2)c(C)n1	
698	Cc1c(C(=O)NCc2cc(C(F)(F)F)cc(C(F)(F)F)c2)c(-c2ccccc2)cc2nncn12	
4.8	Cc1nc(N2CCN(C)CC2)cc(-c2ccccc2)c1C(=O)N(C)Cc1cc(C(F)(F)F)cc(C(F)(F)F)c1	inhibition at 1 µM [1]: 79.7%; inhibition at 0.1 µM [2]: 100%; Activity (CVEC [7]): inactive; Activity (CVEC [8]): inactive; inhibition at 0.1 µM [4]: 7.6%; inhibition at 1 µM [6]: 99%
434	Cc1cc(-c2ccccc2)c(C(=O)NCc2cc(C(F)(F)F)cc(C(F)(F)F)c2)c(C)n1	
98	Cc1nccc(-c2ccccc2)c1C(=O)N(C)Cc1cc(C(F)(F)F)cc(C(F)(F)F)c1	
